Experiments:
[1] = tested on: P. falciparum 3D7 (chloroquine-sensitive); type: cell-based; conditions: Plasmodium falciparum, 3D7, Erythrocyte, 48 h, read-out: ED50 (nM) 3D7
Procedure, shortened: (§1)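 Parasites cultured in type A+ human erythrocytes (2% hematocrit) in RPMI-1640 with 20% heat-inactivated type A+ human plasma, under 5% CO2/5% O2/90% N2. Test compound in DMSO added to culture at 0.5% parasitemia and 0.5% hematocrit. Incubated 37 °C for 48 h, then [8-3H]hypoxanthine (0.3 µCi) added for a further 24 h. Cells harvested to filter mats and counted by β-scintillation. Uninfected-erythrocyte background subtracted; DMSO-only wells taken as 100% growth. ED50 from linear regression of incorporation vs concentration.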

[2] = tested on: P. falciparum K1 (chloroquine-resistant, pyrimethamine-resistant); type: cell-based; conditions: Plasmodium falciparum, K1, Erythrocyte, 48 h, read-out: ED50 (nM) K1
Procedure, shortened: as §1

| SMILES | IC50 [1] | IC50 [2] |
| --- | --- | --- |
| Cn1cnc(S(=O)(=O)N(CC2CCN(C(=O)OC(C)(C)C)CC2)[C@H]2CC[C@@H](N(Cc3cncn3C)c3ccc(C#N)cc3)C2)c1 (racemic) [8d, (±)-[N-(N-tert-Butoxycarbonylpiperidin-4-ylmethyl)-N-{cis-3-[(4-cyanophenyl)-(3-methyl-3H-imidazol-4-ylmethyl)amino]cyclopentyl}]-1-methyl-1H-imidazole-4-sulfonamide] | 300 nM |  |
| Cn1cnc(S(=O)(=O)N(CC2CCN(c3ncccn3)CC2)CC(C)(C)N(Cc2cncn2C)c2ccc(C#N)cc2)c1 [3e, [N-{N-(2-Pyrimidinyl)-piperidin-4-ylmethyl}-N-{(4-cyanophenyl)(3-methyl-3H-imidazol-4-ylmethyl)amino}-2,2-dimethylethyl]-1-methyl-1H-imidazole-4-sulfonamide] | 180 nM | 75 nM |
| Cn1cnc(S(=O)(=O)N(Cc2ccsc2)[C@@H]2CCC[C@@H]2N(Cc2cncn2C)c2ccc(C#N)cc2)c1 (racemic) [6c, (±)-[N-(Thiophen-3-ylmethyl)-N-{cis-2-[(4-cyanophenyl)(3-methyl-3H-imidazol-4-ylmethyl)amino]cyclopentyl}]-1-methyl-1H-imidazole-4-sulfonamide] | > 5000 nM | 4200 nM |
| Cc1ccccc1CN(CC(C)(C)N(Cc1cncn1C)c1ccc(C#N)cc1)S(=O)(=O)c1cn(C)cn1 [3b, [N-(2-Methylbenzyl)-N-{(4-cyanophenyl)(3-methyl-3H-imidazol-4-ylmethyl)amino}-2,2-dimethylethyl]-1-methyl-1H-imidazole-4-sulfonamide] | 210 nM | 75 nM |
| Cc1ccccc1CN(CCCN(Cc1cncn1C)c1ccc(C#N)cc1)S(=O)(=O)c1cn(C)cn1 [2b, [N-(2-Methylbenzyl)-N-3-{(4-cyanophenyl)(3-methyl-3H-imidazol-4-ylmethyl)amino}propyl]-1-methyl-1H-imidazole-4-sulfonamide] | 2900 nM | 2900 nM |
| Cn1cnc(S(=O)(=O)N(CCCN(Cc2cncn2C)c2ccc(C#N)cc2)Cc2ccsc2)c1 [2c, [N-(Thiophen-3-ylmethyl)-N-3-{(4-cyanophenyl)(3-methyl-3H-imidazol-4-ylmethyl)amino}propyl]-1-methyl-1H-imidazole-4-sulfonamide] | 2800 nM | 2200 nM |
| Cn1cnc(S(=O)(=O)N(Cc2ccccc2)CC(C)(C)N(Cc2cncn2C)c2ccc(C#N)cc2)c1 [3a, [N-Benzyl-N-{(4-cyanophenyl)(3-methyl-3H-imidazol-4-ylmethyl)amino}-2,2-dimethylethyl]-1-methyl-1H-imidazole-4-sulfonamide] | 160 nM | 55 nM |
| Cn1cnc(S(=O)(=O)N(Cc2ccccc2)[C@@H]2CCC[C@@H]2N(Cc2cncn2C)c2ccc(C#N)cc2)c1 (racemic) [6a, (±)-[N-Benzyl-N-{cis-2-[(4-cyanophenyl)(3-methyl-3H-imidazol-4-ylmethyl)amino]cyclopentyl}]-1-methyl-1H-imidazole-4-sulfonamide] | > 5000 nM | 2400 nM |
| Cn1cnc(S(=O)(=O)N(CCCN(Cc2cncn2C)c2ccc(C#N)cc2)Cc2ccccc2)c1 [2a, [N-Benzyl-N-3-{(4-cyanophenyl)(3-methyl-3H-imidazol-4-ylmethyl)amino}propyl]-1-methyl-1H-imidazole-4-sulfonamide] | 3100 nM |  |
| Cn1cnc(S(=O)(=O)N(CCCN(Cc2cncn2C)c2ccc(C#N)cc2)CC2CCN(c3ncccn3)CC2)c1 [2e, [N-{N-(2-Pyrimidinyl)-piperidin-4-ylmethyl}-N-3-{(4-cyanophenyl)(3-methyl-3H-imidazol-4-ylmethyl)amino}propyl]-1-methyl-1H-imidazole-4-sulfonamide] | 1300 nM |  |
| Cn1cnc(S(=O)(=O)N(CCCN(Cc2cncn2C)c2ccc(C#N)cc2)CC2CCN(C(=O)OC(C)(C)C)CC2)c1 [2d, [N-(N-tert-Butoxycarbonylpiperidin-4-ylmethyl)-N-3-{(4-cyanophenyl)(3-methyl-3H-imidazol-4-ylmethyl)amino}propyl]-1-methyl-1H-imidazole-4-sulfonamide] | 330 nM | 190 nM |
| Cn1cnc(S(=O)(=O)N(CC2CCN(c3ncccn3)CC2)[C@@H]2CCC[C@@H]2N(Cc2cncn2C)c2ccc(C#N)cc2)c1 (racemic) [6e, (±)-[N-{N-(2-Pyrimidinyl)-piperidin-4-ylmethyl}-N-{cis-2-[(4-cyanophenyl)(3-methyl-3H-imidazol-4-ylmethyl)amino]cyclopentyl}]-1-methyl-1H-imidazole-4-sulfonamide] | 3000 nM | 2500 nM |

The next lines start with the values.

| IC50 [1] | IC50 [2] | SMILES |
| --- | --- | --- |
| 3000 nM | 3200 nM | Cc1ccccc1CN([C@H]1CCC[C@@H]1N(Cc1cncn1C)c1ccc(C#N)cc1)S(=O)(=O)c1cn(C)cn1 (racemic) [7b, (±)-[N-(2-Methylbenzyl)-N-{trans-2-[(4-cyanophenyl)(3-methyl-3H-imidazol-4-ylmethyl)amino]cyclopentyl}]-1-methyl-1H-imidazole-4-sulfonamide] |
| 2400 nM | 2200 nM | Cc1ccccc1CN([C@@H]1CC[C@@H](N(Cc2cncn2C)c2ccc(C#N)cc2)C1)S(=O)(=O)c1cn(C)cn1 (racemic) [9b, (±)-[N-(2-Methylbenzyl)-N-{trans-3-[(4-cyanophenyl)(3-methyl-3H-imidazol-4-ylmethyl)amino]cyclopentyl}]-1-methyl-1H-imidazole-4-sulfonamide] |
| 3100 nM |  | Cn1cnc(S(=O)(=O)N(Cc2ccccc2)[C@H]2CCC[C@@H]2N(Cc2cncn2C)c2ccc(C#N)cc2)c1 (racemic) [7a, (±)-[N-Benzyl-N-{trans-2-[(4-cyanophenyl)(3-methyl-3H-imidazol-4-ylmethyl)amino]cyclopentyl}]-1-methyl-1H-imidazole-4-sulfonamide] |
| 2600 nM | 750 nM | Cn1cnc(S(=O)(=O)N(CC2CCN(c3ncccn3)CC2)[C@H]2CCC[C@@H]2N(Cc2cncn2C)c2ccc(C#N)cc2)c1 (racemic) [7e, (±)-[N-{N-(2-Pyrimidinyl)-piperidin-4-ylmethyl}-N-{trans-2-[(4-cyanophenyl)(3-methyl-3H-imidazol-4-ylmethyl)amino]cyclopentyl}]-1-methyl-1H-imidazole-4-sulfonamide] |
| 340 nM |  | Cn1cnc(S(=O)(=O)N(Cc2ccccc2)[C@@H]2CC[C@@H](N(Cc3cncn3C)c3ccc(C#N)cc3)C2)c1 (racemic) [9a, (±)-[N-Benzyl-N-{trans-3-[(4-cyanophenyl)(3-methyl-3H-imidazol-4-ylmethyl)amino]cyclopentyl}]-1-methyl-1H-imidazole-4-sulfonamide] |
| 600 nM | 720 nM | Cn1cnc(S(=O)(=O)N(CC2CCN(c3ncccn3)CC2)[C@H]2CC[C@@H](N(Cc3cncn3C)c3ccc(C#N)cc3)C2)c1 (racemic) [8e, (±)-[N-{N-(2-Pyrimidinyl)-piperidin-4-ylmethyl}-N-{cis-3-[(4-cyanophenyl)(3-methyl-3H-imidazol-4-ylmethyl)amino]cyclopentyl}]-1-methyl-1H-imidazole-4-sulfonamide] |
|  | 1800 nM | Cn1cnc(S(=O)(=O)N(Cc2ccccc2)[C@H]2CC[C@H](N(Cc3cncn3C)c3ccc(C#N)cc3)CC2)c1 [11a, (±)-[N-Benzyl-N-{trans-4-[(4-cyanophenyl)(3-methyl-3H-imidazol-4-ylmethyl)amino]cyclohexyl}]-1-methyl-1H-imidazole-4-sulfonamide] |
